Activity calls are given as the source filed them. No cut-off for these calls is given here.
Columns and labels:
[1] = system: MDA-MB-231; experiment: Cell cycle arrest in human […] cells assessed as accumulation at S phase at 5 uM by propidium iodide staining by FACS analysis (reference value: 13.72%); assay type: functional
[2] = system: MCF7; experiment: Cell cycle arrest in human […] cells assessed as accumulation at G1 phase at 5 uM by propidium iodide staining by FACS analysis (reference value: 62.88%); assay type: functional
[3] = Antiproliferative activity against human COLO205 cells after 24 hrs by MTT assay; assay type: functional, cell-based; conditions: COLO 205, 24 h
Outline: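 MTT viability: cells seeded at 1×10^4 per well in DMEM with 10% FBS, left to adhere overnight, then serum-starved 4 h. Compounds were given at a range of doses, with 0.1% DMSO vehicle as control. EC50 was taken from dose-response curves spanning 100nM-50µM. Data are mean ± SEM from at least three independent experiments.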

[4] = Cytotoxicity against human MCF10A cells after 72 hrs by MTT assay; assay type: ADME, cell-based; conditions: MCF-10A
[5] = system: MDA-MB-231; experiment: Cell cycle arrest in human […] cells assessed as accumulation at G1 phase at 2.5 uM by propidium iodide staining by FACS analysis (reference value: 63.74%); assay type: functional
[6] = system: MCF7; experiment: Antitumor activity against human MCF7 cells xenografted in NIH-3 mouse assessed as reduction in tumor volume at 16 mg/kg, po for 29 days relative to control; assay type: functional; conditions: MCF7, 696 h
Outline: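 MCF-7 cells (5x10^6 in 100μl PBS) injected intraperitoneally into NIH-III nude mice; after tumor induction, groups of n=10 dosed orally daily for 29 days at 8 or 16 mg/kg/day in 1% carboxymethyl cellulose (vehicle controls). Tumor diameter by vernier calipers every third day; volume = π/6×d³ (d mean diameter).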

[7] = system: MCF7; experiment: Cell cycle arrest in human […] cells assessed as accumulation at subG1 phase at 2.5 uM by propidium iodide staining by FACS analysis (reference value: 0.1%); assay type: functional
[8] = system: MCF7; experiment: Cell cycle arrest in human […] cells assessed as accumulation at G1 phase at 2.5 uM by propidium iodide staining by FACS analysis (reference value: 62.88%); assay type: functional
[9] = Safety index, ratio of IC50 for human MCF10A cells to EC50 for human ER-positive MDA-MB-231 cells; conditions: MCF10A cells versus
[10] = system: MDA-MB-231; experiment: Induction of apoptosis in human […] cells assessed as caspase 9 activation at 2.5 to 7.5 uM by Caspase-Glo assay; assay type: functional, cell-based
Outline: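 Caspase-8, -9 and -3 activities measured with Caspase-Glo 8, 9 and 3 kits; mean ± SEM from three independent experiments.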

[11] = system: MCF7; experiment: Antitumor activity against human MCF7 cells xenografted in NIH-3 mouse assessed as reduction in PCNA level in tumor at 16 mg/kg, po for 25 days by Western blot analysis; assay type: functional, organism-based; set-up: dose 16 mg/kg
[12] = target: RAC-alpha serine/threonine-protein kinase (Homo sapiens) (UniProt P31749); experiment: Inhibition of basal level AKT phosphorylation in human MCF7 cells at 1 uM by ELISA; assay type: cell-based
Sequence of RAC-alpha serine/threonine-protein kinase (Homo sapiens) (P31749 whole entry): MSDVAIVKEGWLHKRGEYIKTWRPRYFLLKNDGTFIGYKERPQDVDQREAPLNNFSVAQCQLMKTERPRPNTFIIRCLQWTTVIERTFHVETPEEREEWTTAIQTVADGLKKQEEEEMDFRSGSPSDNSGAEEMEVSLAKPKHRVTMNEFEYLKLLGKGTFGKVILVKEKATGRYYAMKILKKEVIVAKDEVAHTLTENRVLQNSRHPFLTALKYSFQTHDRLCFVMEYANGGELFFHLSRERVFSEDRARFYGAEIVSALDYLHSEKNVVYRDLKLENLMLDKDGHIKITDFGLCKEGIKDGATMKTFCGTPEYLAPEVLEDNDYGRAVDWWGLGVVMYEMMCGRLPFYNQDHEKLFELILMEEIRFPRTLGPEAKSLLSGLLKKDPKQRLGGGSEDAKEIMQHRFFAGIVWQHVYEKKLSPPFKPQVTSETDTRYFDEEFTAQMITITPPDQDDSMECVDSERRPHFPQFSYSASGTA

[13] = target: T1, Signal transducer and activator of transcription 1-alpha/beta (Homo sapiens) (UniProt P42224); experiment: Inhibition of EGF-induced STAT1 phosphorylation in human MDA-MB-231 cells at 1 uM by ELISA; assay type: cell-based
T1 sequence (whole entry): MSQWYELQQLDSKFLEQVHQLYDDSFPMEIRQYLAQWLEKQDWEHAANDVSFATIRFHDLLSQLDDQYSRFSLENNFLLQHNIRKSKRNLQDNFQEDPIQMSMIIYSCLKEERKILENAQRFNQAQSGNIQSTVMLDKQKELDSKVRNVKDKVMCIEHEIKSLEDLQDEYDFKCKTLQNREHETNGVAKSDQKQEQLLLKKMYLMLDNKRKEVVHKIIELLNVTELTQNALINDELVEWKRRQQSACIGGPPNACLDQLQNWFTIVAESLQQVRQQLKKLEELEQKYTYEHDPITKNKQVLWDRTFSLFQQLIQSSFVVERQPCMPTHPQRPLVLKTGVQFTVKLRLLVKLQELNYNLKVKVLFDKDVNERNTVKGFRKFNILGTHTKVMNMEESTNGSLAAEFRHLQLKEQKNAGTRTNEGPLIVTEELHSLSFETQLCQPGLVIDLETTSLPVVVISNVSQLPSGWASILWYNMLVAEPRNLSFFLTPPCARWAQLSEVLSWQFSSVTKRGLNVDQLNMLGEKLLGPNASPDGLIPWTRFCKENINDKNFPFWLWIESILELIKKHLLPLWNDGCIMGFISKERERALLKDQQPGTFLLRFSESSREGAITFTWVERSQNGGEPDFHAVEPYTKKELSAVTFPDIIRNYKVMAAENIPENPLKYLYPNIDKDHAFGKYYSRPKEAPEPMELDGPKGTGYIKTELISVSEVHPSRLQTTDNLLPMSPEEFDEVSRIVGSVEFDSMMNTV

[14] = system: MCF7; experiment: Induction of apoptosis in human MCF7 cells xenografted in NIH-3 mouse assessed as increase in Bax to Bcl2 ratio in tumor at 16 mg/kg, po for 25 days by qPCR; assay type: functional, organism-based; set-up: dose 16 mg/kg
[15] = system: MCF7; experiment: Antitumor activity against human MCF7 cells xenografted in NIH-3 mouse assessed as large area of stroma/deletion of epithelial cells at 16 mg/kg, po for 25 days; assay type: functional, organism-based; set-up: dose 16 mg/kg
[16] = system: Mast/stem cell growth factor receptor Kit (Homo sapiens), P10721 [D816G]; experiment: Inhibition of cKit D816G mutant (unknown origin) at 10 uM
Sequence of Mast/stem cell growth factor receptor Kit (Homo sapiens), P10721 [D816G] (P10721 whole entry D816G): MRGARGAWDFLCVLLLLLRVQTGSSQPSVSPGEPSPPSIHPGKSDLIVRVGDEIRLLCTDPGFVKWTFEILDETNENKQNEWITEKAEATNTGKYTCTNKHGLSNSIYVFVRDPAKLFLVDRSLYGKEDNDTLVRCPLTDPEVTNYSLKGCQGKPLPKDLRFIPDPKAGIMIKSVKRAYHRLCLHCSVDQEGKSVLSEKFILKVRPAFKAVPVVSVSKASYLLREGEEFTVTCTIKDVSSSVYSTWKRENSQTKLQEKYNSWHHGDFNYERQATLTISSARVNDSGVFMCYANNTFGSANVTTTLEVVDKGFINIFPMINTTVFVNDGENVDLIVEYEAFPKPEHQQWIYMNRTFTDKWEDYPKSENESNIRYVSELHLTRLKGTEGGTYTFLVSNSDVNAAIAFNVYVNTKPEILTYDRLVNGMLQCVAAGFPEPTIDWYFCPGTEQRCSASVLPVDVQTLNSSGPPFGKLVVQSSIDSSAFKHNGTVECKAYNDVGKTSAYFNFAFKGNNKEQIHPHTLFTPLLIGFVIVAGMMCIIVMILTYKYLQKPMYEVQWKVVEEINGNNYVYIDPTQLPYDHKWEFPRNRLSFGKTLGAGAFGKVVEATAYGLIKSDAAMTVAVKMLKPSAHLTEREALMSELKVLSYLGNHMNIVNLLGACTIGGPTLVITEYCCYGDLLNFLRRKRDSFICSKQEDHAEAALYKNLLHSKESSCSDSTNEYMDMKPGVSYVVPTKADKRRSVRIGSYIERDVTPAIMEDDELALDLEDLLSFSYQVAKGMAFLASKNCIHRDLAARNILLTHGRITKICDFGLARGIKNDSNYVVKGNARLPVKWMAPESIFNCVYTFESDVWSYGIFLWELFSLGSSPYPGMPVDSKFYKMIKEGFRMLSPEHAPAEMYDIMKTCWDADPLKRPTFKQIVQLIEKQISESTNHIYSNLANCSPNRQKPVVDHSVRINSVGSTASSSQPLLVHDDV
Outline: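 Cell-free kinase profiling was run as a standard 33P-ATP-based in vitro kinase assay.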

[17] = system: MDA-MB-231; experiment: Inhibition of IGF1 expression in human MDA-MB-231 cells at 5 uM by ELISA; assay type: functional, cell-based
[18] = target: Epidermal growth factor receptor (Homo sapiens) (UniProt P00533); experiment: Inhibition of EGF-induced EGFR phosphorylation at Tyr1148 in human MDA-MB-231 cells at 1 uM by ELISA; assay type: cell-based
Sequence of Epidermal growth factor receptor (Homo sapiens) (P00533 whole entry): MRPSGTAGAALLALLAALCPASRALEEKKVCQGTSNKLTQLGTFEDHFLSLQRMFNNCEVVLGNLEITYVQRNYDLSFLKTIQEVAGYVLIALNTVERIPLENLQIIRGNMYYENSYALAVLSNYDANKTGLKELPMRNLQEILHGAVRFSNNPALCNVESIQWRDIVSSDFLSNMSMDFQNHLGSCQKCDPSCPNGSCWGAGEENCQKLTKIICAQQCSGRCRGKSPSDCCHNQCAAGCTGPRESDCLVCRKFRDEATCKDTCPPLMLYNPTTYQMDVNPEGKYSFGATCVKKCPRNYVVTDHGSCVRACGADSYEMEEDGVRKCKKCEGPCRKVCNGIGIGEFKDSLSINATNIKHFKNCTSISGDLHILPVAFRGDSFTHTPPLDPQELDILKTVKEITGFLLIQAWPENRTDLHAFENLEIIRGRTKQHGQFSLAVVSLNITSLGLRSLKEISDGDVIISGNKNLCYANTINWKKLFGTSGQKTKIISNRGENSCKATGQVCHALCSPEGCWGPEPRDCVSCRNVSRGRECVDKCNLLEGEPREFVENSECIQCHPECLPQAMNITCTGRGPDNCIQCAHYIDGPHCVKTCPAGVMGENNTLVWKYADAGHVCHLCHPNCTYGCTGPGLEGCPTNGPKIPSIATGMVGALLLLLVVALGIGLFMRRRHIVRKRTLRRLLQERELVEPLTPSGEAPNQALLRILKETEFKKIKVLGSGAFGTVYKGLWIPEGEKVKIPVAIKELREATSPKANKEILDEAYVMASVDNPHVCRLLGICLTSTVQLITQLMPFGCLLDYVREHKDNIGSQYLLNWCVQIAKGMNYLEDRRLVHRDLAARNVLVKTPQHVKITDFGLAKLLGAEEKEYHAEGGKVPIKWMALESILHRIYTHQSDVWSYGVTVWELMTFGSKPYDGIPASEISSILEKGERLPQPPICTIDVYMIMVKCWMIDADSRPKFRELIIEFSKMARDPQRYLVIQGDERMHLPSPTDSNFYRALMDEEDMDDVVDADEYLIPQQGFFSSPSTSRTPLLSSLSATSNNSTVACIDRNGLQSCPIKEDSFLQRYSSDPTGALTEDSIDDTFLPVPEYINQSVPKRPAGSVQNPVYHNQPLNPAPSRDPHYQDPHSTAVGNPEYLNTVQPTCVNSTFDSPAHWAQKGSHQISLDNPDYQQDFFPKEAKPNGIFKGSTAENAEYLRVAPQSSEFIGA

[19] = system: MDA-MB-231; experiment: Induction of PTEN expression in human MDA-MB-231 cells at 1 uM after 24 hrs by qPCR analysis; assay type: functional, cell-based
Outline: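 qPCR on MDA-MB-231 cells treated with 1µM compound; GAPDH as internal control.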

[20] = target: Plasminogen activator inhibitor 1 (Homo sapiens) (UniProt P05121); experiment: Inhibition of EGF-induced […] PAI-1 in human MDA-MB-231 cells at 1 uM by ELISA; assay type: cell-based
Sequence of Plasminogen activator inhibitor 1 (Homo sapiens) (P05121 whole entry): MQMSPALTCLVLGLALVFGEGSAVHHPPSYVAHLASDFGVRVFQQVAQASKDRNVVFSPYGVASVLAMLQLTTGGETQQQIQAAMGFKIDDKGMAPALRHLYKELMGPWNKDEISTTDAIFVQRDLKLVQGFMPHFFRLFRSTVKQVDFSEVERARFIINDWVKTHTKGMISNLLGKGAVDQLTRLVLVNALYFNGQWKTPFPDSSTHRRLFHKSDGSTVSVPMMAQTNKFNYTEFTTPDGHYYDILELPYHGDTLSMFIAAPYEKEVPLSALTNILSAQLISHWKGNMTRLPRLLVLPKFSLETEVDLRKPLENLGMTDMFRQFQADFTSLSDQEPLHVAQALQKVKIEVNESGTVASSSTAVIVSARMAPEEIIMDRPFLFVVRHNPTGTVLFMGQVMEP
Outline: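 MDA-MB-231 cells treated at 1µM for 24 h with or without EGF. PAI-1 in conditioned medium measured by ELISA.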

[21] = system: MCF7; experiment: Antiproliferative activity against human […] cells at 2.5 to 7.5 uM by annexin V-FITC/propidium iodide staining-based flow cytometric analysis; assay type: functional, cell-based

## CCN(CC)CCO/N=C(\c1ccc(SC)cc1)c1cccc2ccccc12.O=C(O)C(=O)O
[1]
  Activity: 3.65%
[2]
  Activity: 74.66%
[3]
  EC50: 4.2 µM
[4]
  IC50: 50 µM
[5]
  Activity: 80.13%
[6]
  inhibition in vivo at 16 mg/kg: 50%
[7]
  Activity: 0.4%
[8]
  Activity: 70.71%
[9]
  selectivity ratio: 50

## CCN(CC)CCO/N=C(\c1ccc(SC)cc1)c1cccc2ccccc12
[10]
  Activity: Active
[11]
  inhibition: Active
[12]
  inhibition: inactive
[13]
  inhibition: inactive
[14]
  Activity: Active
[15]
  Activity: Active
[16]
  inhibition: inactive
[17]
  inhibition: inactive
[18]
  inhibition: Active
[19]
  Activity: Active
[20]
  inhibition: Active
[21]
  Activity: Active
